Bioassay records deposited in PubChem by The Scripps Research Institute Molecular Screening Center.
CTSL1 counter-1: blocks F. hepatica cathepsin L1 in PFM18AAP counter-screen. inhibition, % at 5.96 µM. actives 0.49% (n = 300,000). recombinant F. hepatica cathepsin L1, Z-Leu-Arg-MCA fluorescence;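 active = inhibition above the mean of all tested compounds plus 3 SD, set per screening campaign, cut at about 17% in these data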
IMP-1 inh: inhibitors of Pseudomonas aeruginosa IMP-1 metallo-beta-lactamase; AID 1556; purified IMP-1, nitrocefin hydrolysis, epi-absorbance fluorescence; inhibition, % at 5.6 µM; actives 0.45% (n = 290,000);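 active = inhibition above the mean plus 3 SD of all compounds in the same screening run, cut at about 4.5% in these data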
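system = purified recombinant IMP-1 beta-lactamase | amount = 0.2 nM IMP-1, as dispensed | medium = HEPES buffer pH 7.1 with ZnSO4 and Brij 35 | times = 25 °C, 15 min preincubation, 25 min reaction | detection = plate fluorescence quenching by hydrolysis product, ex 480/em 530 nm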
VIM-2 inhibitor: blocks Pseudomonas aeruginosa VIM-2 metallo-beta-lactamase | purified VIM-2, nitrocefin hydrolysis, epi-absorbance fluorescence | inhibition, % at 5.6 µM | actives 0.89% (n = 290,000) | AID 1527;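 active = inhibition above the mean of all tested compounds plus 3 SD, cutoff set per screening run, cut at about 7.5% in these data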;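 note: red hydrolysis product quenches plate fluorescence so inhibitors raise well fluorescence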
PfM18AAP inh-1: blocks P. falciparum M18 aspartyl aminopeptidase. recombinant PfM18AAP, H-Glu-NHMec fluorogenic cleavage. inhibition, % at 7.35 µM. actives 1.2% (n = 290,000). AID 1822;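 active = inhibition above the campaign mean inhibition over all tested compounds plus 3 SD, cut at about 28% in these data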
PfM18AAP inh-2: PfM18AAP inhibition, confirmation; recombinant PfM18AAP, H-Glu-NHMec fluorogenic cleavage; inhibition, % at 7.35 µM; shares compounds with PfM18AAP inh-1; actives 28% (n = 2,400); AID 2170;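 active = mean inhibition over replicate wells above the hit cutoff set for the earlier primary screen, cut at about 29% in these data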
CTSL1 counter-2: Cathepsin L (human) inhibition, confirmation; purified cathepsin L1, Z-Leu-Arg-MCA fluorescence; AID 2178; shares compounds with PfM18AAP inh-1; inhibition, % at 5.96 µM; 2,400 tested, under 10 active;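 active = average inhibition across replicates above the hit cutoff set in the earlier primary screen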
Target sequence (P07711 whole entry, looked up): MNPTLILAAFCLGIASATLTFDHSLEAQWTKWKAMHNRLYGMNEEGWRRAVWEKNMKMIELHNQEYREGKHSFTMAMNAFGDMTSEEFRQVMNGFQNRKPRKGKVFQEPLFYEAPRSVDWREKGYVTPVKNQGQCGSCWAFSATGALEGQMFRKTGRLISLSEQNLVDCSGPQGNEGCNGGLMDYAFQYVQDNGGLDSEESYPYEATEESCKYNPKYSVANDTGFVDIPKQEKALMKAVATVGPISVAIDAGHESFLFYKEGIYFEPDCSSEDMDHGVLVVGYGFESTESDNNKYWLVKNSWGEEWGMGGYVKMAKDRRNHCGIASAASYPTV
Large screens that a line does not name were inactive (follow-up assays come after a bar, where shown). Shown are actives, neighbours in structure and some others; about 2.7% of the full set was active somewhere.

Cc1ccc([N+](=O)[O-])cc1NC(=O)Nc1cccc(F)c1	none (no result: CTSL1 counter-1)
CC(C)=CCC/C(C)=C/CC/C(C)=C/CC/C(C)=C/CC1=C(C)C(=O)c2ccccc2C1=O	none (no result: IMP-1 inh, VIM-2 inhibitor, PfM18AAP inh-1)
Cc1cc(NC(=O)CSCC(=O)N(c2cccc(Cl)c2)C(C(=O)NC2CCCCC2)c2ccc(O)c(O)c2)no1 (configuration not stated)	PfM18AAP inh-1 57 | PfM18AAP inh-2 43 | CTSL1 counter-2 inactive
Cc1ccc(NC(=O)CN2C(=O)S/C(=C/c3ccncc3)C2=O)cc1	none
Cc1cc(C)nc(Sc2nc(Cl)nc(N(c3ccccc3)c3ccccc3)n2)n1	PfM18AAP inh-1 47 | PfM18AAP inh-2 inactive | CTSL1 counter-2 inactive
CC(C)c1ccc(N(CC(=O)NCCSC(C)(C)C)S(C)(=O)=O)cc1	none
COc1ccc(OC)c(/C=N/Nc2nncn2/N=C/c2cc(OC)ccc2OC)c1	PfM18AAP inh-1 51 | PfM18AAP inh-2 inactive | CTSL1 counter-2 inactive
Cc1ccc(CNC(=O)C2CCCN(c3nc4ccccc4o3)C2)cc1 (configuration not stated)	none
NNC(=S)Nc1cc(S(=O)(=O)N2CCOCC2)ccc1N1CCOCC1	PfM18AAP inh-1 40 | PfM18AAP inh-2 inactive | CTSL1 counter-2 inactive
O=C(NCCc1ccc(Cl)cc1)/C(=C/c1cccnc1)NC(=O)c1ccccc1	none
COc1ccc(NC(=O)CSc2ncn[nH]2)c([N+](=O)[O-])c1	none
CCOC(=O)N1CCN(S(=O)(=O)c2ccc(C(=O)NNc3nc4cc(C)cc(C)c4s3)cc2)CC1	none
COc1cc(/C=N/Nc2nncn2/N=C/c2ccc(O)c(OC)c2)ccc1O	PfM18AAP inh-1 63 | PfM18AAP inh-2 42 | CTSL1 counter-2 inactive
COc1ccc(N(C(=O)CSCC(=O)Nc2cc(C)on2)C(C(=O)NC2CCCCC2)c2ccc(O)c(O)c2)cc1 (configuration not stated)	PfM18AAP inh-1 61 | PfM18AAP inh-2 48 | CTSL1 counter-2 inactive
CCOC(=O)N1CCN(S(=O)(=O)c2ccc(C(=O)NNc3nc4c(C)cc(C)cc4s3)cc2)CC1	PfM18AAP inh-1 39 | PfM18AAP inh-2 inactive | CTSL1 counter-2 inactive
COc1ccc(C2=CC(=O)C=CC2=O)cc1	PfM18AAP inh-1 56 (no result: CTSL1 counter-1) | PfM18AAP inh-2 62 | CTSL1 counter-2 inactive
COc1cc(/C=N/NC(=O)Cc2csc(N3CCOCC3)n2)cc(OC)c1O	PfM18AAP inh-1 31.7 | PfM18AAP inh-2 inactive | CTSL1 counter-2 inactive
O=[N+]([O-])c1ccc(N/N=C/c2c[nH]c3ccccc23)cc1	PfM18AAP inh-1 37.0 | PfM18AAP inh-2 inactive | CTSL1 counter-2 inactive
CCOC(=O)c1cnc2c(cnn2C)c1NCCC#N	none
Cc1snc(SCC(=O)c2ccc([N+](=O)[O-])cc2)c1C#N	VIM-2 inhibitor 9.5, PfM18AAP inh-1 45 (no result: CTSL1 counter-1) | PfM18AAP inh-2 inactive | CTSL1 counter-2 inactive
Cc1cc(NC(=O)CSCC(=O)N(c2ccc(F)cc2)C(C(=O)NC2CCCCC2)c2ccc(O)c(O)c2)no1 (configuration not stated)	PfM18AAP inh-1 68 | PfM18AAP inh-2 52 | CTSL1 counter-2 inactive
COc1ccc(N(CC(O)CN2CCOCC2)S(=O)(=O)c2ccccc2)cc1 (configuration not stated)	none
CCOC(=O)c1noc(C)c1C(=O)Nc1nccs1	none
COc1cccc2c(N/N=C/c3ccc(O)c(O)c3)cc(C)nc12	PfM18AAP inh-1 56 | PfM18AAP inh-2 32 | CTSL1 counter-2 inactive
S=c1[nH]nc(Cc2n[nH]c(=S)n2-c2ccccc2)n1-c1ccccc1	PfM18AAP inh-1 35 | PfM18AAP inh-2 inactive | CTSL1 counter-2 inactive
CC(C)(C)C1CCC(OC(=O)CN2CCCCC2)CC1 (configuration not stated)	none
CC(C)C[C@@H](CN=[N+]=[N-])N1CCN(Cc2ccccc2)CCC1=O	none
O=C(COC(=O)c1ccccn1)Nc1ncc(C(F)(F)F)cc1Cl	none
COc1ccc(-n2nnnc2-c2cn(C)nc2C(F)(F)F)cc1	none
Cc1cc(C)nc(SC/C=C/c2ccccc2)n1	PfM18AAP inh-1 34 | PfM18AAP inh-2 inactive | CTSL1 counter-2 inactive
COC(=O)C1Sc2[nH]c(=O)sc2C2c3ccccc3OC(=O)C12 (configuration not stated)	none
Cc1ccc(-c2csc(N/N=C/c3ccco3)n2)c(C)c1	PfM18AAP inh-1 33 | PfM18AAP inh-2 inactive | CTSL1 counter-2 inactive
CN1CCN(C2=C(NS(=O)(=O)c3ccccc3)C(=O)c3ccccc3C2=O)CC1	none
O=C(Nc1cc(Cl)ccc1N1CCOCC1)C1=COCCO1	none (no result: IMP-1 inh, VIM-2 inhibitor, PfM18AAP inh-1)
O=C(O)c1ccnc(SCC(=O)c2ccccc2)c1	PfM18AAP inh-1 50 | PfM18AAP inh-2 inactive | CTSL1 counter-2 inactive
C=CCNC(=S)Nc1sc2c(c1C(=O)OCC)CC(C(C)C)OC2 (configuration not stated)	none
N[C@@H](CO)c1nnc([C@H](Cc2ccc(O)cc2)NC(=O)C2CCNCC2)o1	none
O=C(Nc1ncccc1Cl)c1cc2ccccc2o1	none
